Laboratory results reported in ChEMBL document CHEMBL4038284, “Synthesis of novel quinoline-based 4,5-dihydro-1H-pyrazoles as potential anticancer, antifungal, antibacterial and antiprotozoal agents” (Eur J Med Chem, 2017).
Converted amounts (≈) assume the structure as drawn.

Tests used:
[1] = test system: Candida albicans; test: Growth inhibition of Candida albicans ATCC 10231 at 250 ug/ml incubated for 48 hrs under dark condition by broth microdilution method relative to control; assay type: functional; settings: ATCC 10231, 48 h, read-out: GI
How it was run: (§1)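 CLSI M27-A3 broth microdilution in RPMI-1640, DMSO ≤1%. Inoculum 1-5 × 10^3 CFU/mL. Incubated 48 h at 30 °C, dark. % inhibition = 100 − (OD405 test − sterility control)/(OD405 growth control − sterility control), with growth and sterility control wells. Triplicate.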

[2] = test system: Klebsiella pneumoniae; test: Antibacterial activity against ESBL positive Klebsiella pneumoniae ATCC 700603 after 24 hrs by resazurin dye based microdilution assay; assay type: functional; settings: Klebsiella pneumoniae, 700603, 24 h
How it was run: (§2)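 MIC taken as the lowest concentration giving visible inhibition and/or by resazurin (1 mg/mL). Gentamicin was the control. Run in duplicate, repeated at least three times.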

[3] = test system: Trypanosoma cruzi; test: Antitrypanosomal activity against Trypanosoma cruzi Tulahuen intracellular amastigote harboring LacZ infected in human U937 cells after 72 hrs by CPRG/Nonidet reagent based spectrophotometric method; assay type: functional, cell-based; settings: U-937, 72 h
How it was run: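 U-937 cells at 2.5 × 10^5 cells/mL in RPMI-1640 with 10% serum and 0.1 µg/mL PMA were infected with β-galactosidase-transfected Tulahuen epimastigotes at 5 parasites per cell. Infected cells were exposed to 50, 12.5, 3.125 and 0.78 µg/mL for 72 h. CPRG (100 uM) and 0.1% Nonidet P-40 were added for 3 h, read at 570 nm. EC50 by Probit. Triplicate, at least two experiments; benznidazole as reference.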

[4] = test system: Cryptococcus neoformans; test: Growth inhibition of Cryptococcus neoformans ATCC 32264 at 15.62 ug/ml incubated for 48 hrs under dark condition by broth microdilution method relative to control; assay type: functional; settings: ATCC 32264, 48 h, read-out: GI; how it was run: as §1
[5] = test system: Candida albicans; test: Growth inhibition of Candida albicans ATCC 10231 at 15.62 ug/ml incubated for 48 hrs under dark condition by broth microdilution method relative to control; assay type: functional; settings: ATCC 10231, 48 h, read-out: GI; how it was run: as §1
[6] = test system: Cryptococcus neoformans; test: Growth inhibition of Cryptococcus neoformans ATCC 32264 at 250 ug/ml incubated for 48 hrs under dark condition by broth microdilution method relative to control; assay type: functional; settings: ATCC 32264, 48 h, read-out: GI; how it was run: as §1
[7] = test system: Cryptococcus neoformans; test: Growth inhibition of Cryptococcus neoformans ATCC 32264 at 125 ug/ml incubated for 48 hrs under dark condition by broth microdilution method relative to control; assay type: functional; settings: ATCC 32264, 48 h, read-out: GI; how it was run: as §1
[8] = test system: Staphylococcus aureus; test: Antibacterial activity against vancomycin-intermediate Staphylococcus aureus after 24 hrs by resazurin dye based microdilution assay; assay type: functional; how it was run: as §2
[9] = test system: Staphylococcus aureus; test: Antibacterial activity against methicillin-resistant Staphylococcus aureus ATCC 43300 after 24 hrs by resazurin dye based microdilution assay; assay type: functional; settings: ATCC 43300, 24 h
How it was run: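 Broth microdilution in Mueller Hinton broth, inoculum 5 × 10^5 – 8 × 10^5. Compound stocks diluted in MHB with 5% DMSO and 0.1% Tween 80. Incubation 24 h at 35-37 °C. MIC is the lowest concentration with visible growth inhibition and/or by resazurin (1 mg/mL) read-out. Gentamicin as control. Run in duplicate, replicated at least three times.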

[10] = test system: Neisseria gonorrhoeae; test: Antibacterial activity against beta lactamase positive Neisseria gonorrhoeae ATCC 31426 by oxidase test; assay type: functional
How it was run: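 Agar dilution MIC on GC agar with 1% isovitalex containing increasing compound concentrations. Plates inoculated with about 1×10^4 CFU (5 µL). MIC is the lowest concentration that inhibited growth, with growth confirmed by oxidase test. Run in duplicate, repeated at least three times.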

[11] = test system: Cryptococcus neoformans; test: Growth inhibition of Cryptococcus neoformans ATCC 32264 at 62.5 ug/ml incubated for 48 hrs under dark condition by broth microdilution method relative to control; assay type: functional; settings: ATCC 32264, 48 h, read-out: GI; how it was run: as §1
[12] = test system: Leishmania panamensis; test: Antileshmanial activity against EpiR/GFP fused Leishmania panamensis MHOM/CO/87/UA140 intracellular amastigotes infected in human […] cells after 72 hrs by flow cytometric method; assay type: functional, cell-based; settings: MHOM/CO/87/UA140, 72 h
How it was run: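 PMA-treated U-937 cells (3 × 10^5 cells/mL) infected with stationary-phase GFP L. panamensis promastigotes (15:1), 3 h at 34 °C, then washed. After 24 h, compounds added at 50, 12.5, 3.125 and 0.78 µg/mL for 72 h at 37 °C. EC50 by Probit; triplicate, two experiments.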

[13] = test system: Candida albicans; test: Growth inhibition of Candida albicans ATCC 10231 at 125 ug/ml incubated for 48 hrs under dark condition by broth microdilution method relative to control; assay type: functional; settings: ATCC 10231, 48 h, read-out: GI; how it was run: as §1
[14] = test system: Cryptococcus neoformans; test: Growth inhibition of Cryptococcus neoformans ATCC 32264 at 31.25 ug/ml incubated for 48 hrs under dark condition by broth microdilution method relative to control; assay type: functional; settings: ATCC 32264, 48 h, read-out: GI; how it was run: as §1
[15] = test system: Cryptococcus neoformans; test: Growth inhibition of Cryptococcus neoformans ATCC 32264 at 3.4 ug/ml incubated for 48 hrs under dark condition by broth microdilution method relative to control; assay type: functional; settings: ATCC 32264, 48 h, read-out: GI
[16] = test system: Candida albicans; test: Antifungal activity against Candida albicans ATCC 10231 incubated for 48 hrs under dark condition by broth microdilution method; assay type: functional; settings: ATCC 10231, 48 h
How it was run: (§3)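 CLSI M27-A3 broth microdilution in RPMI-1640, DMSO ≤1%, compounds at 250-0.98 µg/mL final. Inoculum 1-5 × 10^3 CFU/mL. Incubated 48 h at 30 °C in a moist dark chamber, read at OD405. MIC80 and MIC50 taken from % inhibition dose-response curves (mean ± SEM, triplicate). Amphotericin B was the positive control.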

[17] = test system: Staphylococcus aureus; test: Antibacterial activity against methicillin-sensitive Staphylococcus aureus ATCC 25923 after 24 hrs by resazurin dye based microdilution assay; assay type: functional; settings: ATCC 25923, 24 h; how it was run: as §2
[18] = test system: U-937; test: Cytotoxicity against human U937 cells after 72 hrs by MTT assay; assay type: cell-based; settings: u-937, 72 h
How it was run: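 Exponentially growing U-937 at 1 × 10^5 cells/mL in RPMI-1640 with 10% FBS were exposed to 200, 50, 12.5 and 3.125 µg/mL for 72 h at 37 °C, 5% CO2. MTT for 3 h, stopped with isopropanol/SDS, formazan read at 570 nm, blank-corrected. LC50 by Probit from % viability against untreated cells. Triplicate, at least two independent experiments.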

[19] = test system: Candida albicans; test: Growth inhibition of Candida albicans ATCC 10231 at 7.8 ug/ml incubated for 48 hrs under dark condition by broth microdilution method relative to control; assay type: functional; settings: ATCC 10231, 48 h, read-out: GI; how it was run: as §1
[20] = test system: Candida albicans; test: Growth inhibition of Candida albicans ATCC 10231 at 31.25 ug/ml incubated for 48 hrs under dark condition by broth microdilution method relative to control; assay type: functional; settings: ATCC 10231, 48 h, read-out: GI; how it was run: as §1
[21] = test system: Escherichia coli; test: Antibacterial activity against Escherichia coli ATCC 25922 after 24 hrs by resazurin dye based microdilution assay; assay type: functional; settings: ATCC 25922, 24 h; how it was run: as §2
[22] = test system: Pseudomonas aeruginosa; test: Antibacterial activity against Pseudomonas aeruginosa ATCC 27853 after 24 hrs by resazurin dye based microdilution assay; assay type: functional; settings: ATCC 27853, 24 h; how it was run: as §2
[23] = test system: Candida albicans; test: Growth inhibition of Candida albicans ATCC 10231 at 62.5 ug/ml incubated for 48 hrs under dark condition by broth microdilution method relative to control; assay type: functional; settings: ATCC 10231, 48 h, read-out: GI; how it was run: as §1
[24] = test system: Candida albicans; test: Growth inhibition of Candida albicans ATCC 10231 at 3.4 ug/ml incubated for 48 hrs under dark condition by broth microdilution method relative to control; assay type: functional; settings: ATCC 10231, 48 h, read-out: GI
[25] = test system: Cryptococcus neoformans; test: Antifungal activity against Cryptococcus neoformans ATCC 32264 incubated for 48 hrs under dark condition by broth microdilution method; assay type: functional; settings: ATCC 32264, 48 h; how it was run: as §3
[26] = test system: Plasmodium falciparum; test: Antiplasmodial activity against chloroquine-sensitive Plasmodium falciparum 3D7 assessed as reduction in parasitic LDH activity after 48 hrs by Malstat reagent based […] method; assay type: functional; settings: 3D7, 48 h
How it was run: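 Unsynchronized P. falciparum 3D7 at 0.5% parasitemia and 1% hematocrit in RPMI with 3% Albumax II. Exposed to 100, 25, 6.25 and 1.56 µg/mL for 48 h at 37 °C under 90% N2/5% CO2/5% O2. After three freeze-thaw cycles, LDH measured with Malstat and NBT/PES, 1 h in the dark, read at 650 nm. IC50 by Probit; triplicate, ≥2 experiments.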

[27] = test system: Klebsiella pneumoniae; test: Antibacterial activity against carbapenemase positive Klebsiella pneumoniae BAA 1705 after 24 hrs by resazurin dye based microdilution assay; assay type: functional; settings: BAA 1705, 24 h; how it was run: as §2
[28] = test system: Cryptococcus neoformans; test: Growth inhibition of Cryptococcus neoformans ATCC 32264 at 7.8 ug/ml incubated for 48 hrs under dark condition by broth microdilution method relative to control; assay type: functional; settings: ATCC 32264, 48 h, read-out: GI; how it was run: as §1

Compound	inhibition of growth at 250 µg/mL [1] [%]	MIC [2] [µg/mL]	EC50 [3] [µg/mL]	inhibition of growth at 15.62 µg/mL [4] [%]	inhibition of growth at 15.62 µg/mL [5] [%]	inhibition of growth at 250 µg/mL [6] [%]	inhibition of growth at 125 µg/mL [7] [%]	MIC [8] [µg/mL]	MIC [9] [µg/mL]	MIC [10] [µg/mL]	inhibition of growth at 62.5 µg/mL [11] [%]	EC50 [12] [µg/mL]	inhibition of growth at 125 µg/mL [13] [%]	inhibition of growth at 31.25 µg/mL [14] [%]	inhibition of growth at 3.4 µg/mL [15] [%]	MIC50 [16] [µg/mL]	MIC80 [16] [µg/mL]	MIC [17] [µg/mL]	LC50 [18] [µg/mL]	inhibition of growth at 7.8 µg/mL [19] [%]	other results
Clc1cc(Cl)cc(N2N=C(c3ccc(Br)cc3)CC2c2cccc(Nc3ccnc4cc(Cl)ccc34)c2)c1 (stereo not given)	13.7	> 1000	28.3 (≈ 45.4 µM)	0	1.92	13.3	0	> 1000	> 1000	> 1000	0	2.77 (≈ 4.45 µM)	7.23	0	0	≥ 250	≥ 250	> 1000	> 200	1.43	inhibition of growth at 31.25 µg/mL [20]: 2.07%; MIC [21]: > 1000 µg/mL; MIC [22]: > 1000 µg/mL; inhibition of growth at 62.5 µg/mL [23]: 4.45%; inhibition of growth at 3.4 µg/mL [24]: 0%; MIC50 [25]: ≥ 250 µg/mL; MIC80 [25]: ≥ 250 µg/mL; EC50 [26]: 14.4 µg/mL (≈ 23.1 µM); MIC [27]: > 1000 µg/mL; inhibition of growth at 7.8 µg/mL [28]: 0%
Cc1ccc(C2=NN(C=O)C(c3cccc(Nc4ccnc5cc(Cl)ccc45)c3)C2)cc1 (stereo not given)	48.4	> 1000	0.96 (≈ 2.18 µM)	43.6	22.6	76	50.7	> 1000	> 1000	> 1000	44.5	2.19 (≈ 4.97 µM)	28.5	44.4	24.8	≥ 250	≥ 250	> 1000	1.3 (≈ 2.95 µM)	13.7	inhibition of growth at 31.25 µg/mL [20]: 23%; MIC [21]: > 1000 µg/mL; MIC [22]: > 1000 µg/mL; inhibition of growth at 62.5 µg/mL [23]: 24.3%; inhibition of growth at 3.4 µg/mL [24]: 12.7%; MIC50 [25]: 125 µg/mL (≈ 283 µM); MIC80 [25]: ≥ 250 µg/mL; EC50 [26]: 16.2 µg/mL (≈ 36.7 µM); MIC [27]: > 1000 µg/mL; inhibition of growth at 7.8 µg/mL [28]: 31.1%
